Measured values: article PMC3835402 (Molecular bioSystems, 2010)
“Also recorded” adds a separate entry of the source. One block for each compound: values may come before it.

Legend:
endogenous ER-α = target: T1, endogenous ER-α (Homo sapiens, UniProt P03372); experiment: ER degradation in MCF7 cells by western blotting; format: cell-based; conditions: western blot; for ER level on treatment with 13 and the proteasome inhibitor epoxomicin: Fig. 4A
T1 sequence (P03372 1-595): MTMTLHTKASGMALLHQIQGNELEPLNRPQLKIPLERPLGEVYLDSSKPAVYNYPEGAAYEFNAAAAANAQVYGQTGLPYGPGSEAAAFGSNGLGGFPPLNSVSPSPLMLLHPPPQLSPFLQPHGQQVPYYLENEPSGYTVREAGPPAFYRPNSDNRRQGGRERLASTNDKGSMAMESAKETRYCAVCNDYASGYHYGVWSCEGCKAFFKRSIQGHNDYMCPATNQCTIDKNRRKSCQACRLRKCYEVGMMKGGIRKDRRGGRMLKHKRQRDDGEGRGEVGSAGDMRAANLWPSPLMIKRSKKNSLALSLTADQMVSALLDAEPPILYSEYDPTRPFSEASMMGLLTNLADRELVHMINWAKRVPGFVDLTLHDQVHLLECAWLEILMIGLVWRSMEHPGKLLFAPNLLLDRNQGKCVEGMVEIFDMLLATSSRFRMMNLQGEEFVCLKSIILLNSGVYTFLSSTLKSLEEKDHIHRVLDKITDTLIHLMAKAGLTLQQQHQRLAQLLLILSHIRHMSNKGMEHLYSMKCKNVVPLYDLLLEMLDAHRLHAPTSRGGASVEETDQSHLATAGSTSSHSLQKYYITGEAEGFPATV

ER = target: T2, ER (Homo sapiens, UniProt P03372); experiment: ER immunofluorescence in MCF7 cells; format: cell-based; conditions: ER green, DAPI blue, compared to controls, Fig. 4C
T2 sequence (P03372 1-595): T1 sequence (P03372 1-595)
How it was run: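 MCF7 on ethanol/UV-sterilized coverslips, attached 24 h, then kept in phenol-red-free RPMI with 5% charcoal/dextran FBS. Test compound diluted in that medium, applied as for the western blots. Fixed in 4% PFA, permeabilized with 0.2% Triton X. Blocked in 10% goat serum/0.1% BSA in PBST. Anti-ER 1 h at 37°C, then Alexa Fluor 488 secondary 30 min. DAPI mount, inverted fluorescence microscopy.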

MCF7 cells = experiment: Cell viability assay by MTS; format: cell-based, human; conditions: 48 hour treatment, Fig. 5B
How it was run: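 MCF7 seeded at 5 × 10³ cells in RPMI 1640 with 10% FBS overnight, then switched to 5% charcoal-dextran FBS RPMI for 24 h before dosing. Test compound was added in DMSO vehicle for 48 h. Viability was read by MTS (CellTiter 96 AQueous One) absorbance at 490 nm. IC50 was fitted by nonlinear sigmoid dose-response regression from at least triplicate results.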

Compound: CC[C@H](C)[C@H](NC(=O)[C@H]([C@@H](C)CC)N(C)C(C)=O)C(=O)N[C@H](C(=O)N[C@@H](CC(C)C)C(=O)[C@@]1(C)CO1)[C@@H](C)O [epoxomicin, reference compound]
ER level on treatment with 13 and the proteasome inhibitor epoxomicin (endogenous ER-α): accumulation of the ER
ER level by immunofluorescence (ER): causes the accumulation of the ER

Compound: -Leu-Ala-Pro^OH-Tyr-Ile-OBzl [compound 15]
ER degradation at the highest concentration examined (endogenous ER-α; 50 μM, 48 hour treatment, Fig. 3B): all PROTACs but 15 showed significant ER degradation

The next lines start with results.

ER level by immunofluorescence (ER): does not cause ER degradation
Compound: -Leu-Ala-Nle-Leu-Tyr-Ile-OBzl [compound 17]

ER degradation, dependence on the hydroxyproline residue (pVHL recognition) (endogenous ER-α; Fig. 4B (text says Fig 4C)): effectively causes ER degradation
Compound: -Leu-Ala-Pro^OH-Tyr-Ile-OBzl [compound 12]

time-dependent ER degradation, treated once (endogenous ER-α; between 48 and 72 hours, Fig. 3D): stable between 48 and 72 hours
ER level on treatment with 13 and the proteasome inhibitor epoxomicin (endogenous ER-α): proteasome-dependent
ER degradation at even lower doses (endogenous ER-α; data not shown): degraded the ER most effectively
Compound: -Leu-Ala-Pro^OH-Tyr-Ile-OBzl [compound 13]
inhibition of proliferation of MCF7 cells (MCF7 cells): best efficacy; also recorded: most effective
